Data: the RNAGym collection of RNA variant scans (doi:10.1126/science.aae0568)
Variants at the floor of the assay were thinned out.

B1: tRNA (parent)
chain: GUUCCGUUGGCGUAAUGGUAACGCGUCUCCCUCCUAAGGAGAAGACUGCGGGUUCGAGUCCCGUACGGAACG

Variants of: B1
Assay: yeast fitness relative to wild type (ratio to wild type); higher = fitter; tRNA-Arg(CCU), competitive growth, 37 C, YPD
Summary of the method: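 The tRNA-Arg(CCU) gene variants were made by chemical synthesis with a 3% per-site mutation rate at 69 sites and inserted at the native genomic locus of Saccharomyces cerevisiae. After pooling, the strains were competed in YPD at 37°C for 24 hours in six parallel replicates. Gene amplicons from the start population and each end population were read by 100-nucleotide paired-end sequencing, and Darwinian fitness relative to wild type was taken from genotype frequency changes. Genotypes needed ≥ 100 starting reads, and estimates < 0.5 were set to 0.5.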

First: GUUCCGUUGGCGUAAUGGCAACGCGUCUCCCUCCUAAGGAGAAGAAUGCGGGUUCGCGUCCCGUACGGACCG
Second: GUUCCGUUGGCGUAAUGGCAACGCGUCUCCCUCCUAAGCACAAGACUGCGGGUUCGAGUCCCGUACGGAACG
The yeast fitness of the first is lower: no more than 0.5 for the first, 0.51 for the second.

First: GUUCCGUUGGCGUAAUGGCAACGCGUCUCCCUCCUAAAGAAAAGACUGCGGGUUCGAGUCCCGUACGGAACG
Second: GUUCCGUUGGCGUAAUGGCAACGCGUCUCCCUCCUAAGGAGAACACUGCGGGUUCGAGUCCCGUACGGUACG
The yeast fitness of the first is lower: 0.577 for the first, 0.762 for the second.

Compared with GUUCCGUUGGCGUAAUGGCAACGCGUCUCCCUCCUAAGGAGAAGACUGCAGGUUAGAGUCCCGUUCGGAACG, GUUCCGUUGGCGUAAUGGCAACGCGUCUCCCUCCUAAGGAGAAGACUCCGGGUUCAAGUCCCGUACGGCACG is higher in yeast fitness: no more than 0.5 for the first, 0.642 for the second.

First: GUUCCGUUGGCGUAAUGGCAACGCGUCUCCCUCUUAAGGAGAUGACUGCGGGUUCGAGUCCCAUACGGACCG
Second: GUUCCGUUGGCGUAAUGGCAACGCGUCUCCCUCCUAAGGAGAAGACUGAGGGUUCGCGUCCCGUACGGAACG
The yeast fitness of the first is lower: no more than 0.5 for the first, 0.599 for the second.

Compared with GUUCCGUUGGCGUAAUGGCAACGCGUCUCCCUCCUAAGGAGAAGAUUGCGGGUUCGAGUCCCGUACGGUACG, GUUCCGUUGGCGUAAUGGCAACGCGUCUCCCUCCUAAGGAGAAGACUGCGGGUUAGAGUCCCGUACGGAACG is lower in yeast fitness: 0.804 for the first, 0.601 for the second.

Compared with GUUCCGUUGGCGUAAUGGCAACGCGUCUCCCUCCUAAGGAGAAGACUACAGGUUCGAGUCCCGUACGGAACG, GUUCCGUUGGCGUAAUGGCAACGCGUCUCCCUCCUAAGGAGAAGACUACGGGUUCGACUCACGUACGGAACG is lower in yeast fitness: 0.693 for the first, no more than 0.5 for the second.

First: GUUCCGUUGGCGUAAUGGCAACGCGUCUCCCUCCUAAGGAGAAGACUGCGGGUUCGAGUCUCGUACGGAACG
Second: GUUCCGUUGGCGUAAUGGCAACGCGUCUCCCUCCUAAGGAGAAGACUGCGGGUUCGAGUUCUGUACGGGACG
The yeast fitness of the first is higher: 0.925 for the first, no more than 0.5 for the second.

First: GUUCCGUUGGCGUAAUGGCAACGCGUCUCCCUCCUAAAGAGAAGACUGCGGGUUCGAGUCCCGUACGGAACG
Second: GUUCCGUUGGCGUAAUGGCAACGCGUCUCCCUCCUAAGGAGAAGACUCCGGGUUCGAGUCCCGUACGGAACG
The yeast fitness of the first is higher: 1.01 for the first, 0.922 for the second.

First: GUUCCGUUGGCGUAAUGGCAACGCGUCUCCCUCCUAAGGAGAAGACUGCGGGUUCGAGUCCCGUACGCAACG
Second: GUUCCGUUGGCGUAAUGGCAACGCGUCUCCCUCCUAAGGAGAAGACUGCGGGUUUGAGUCACGUACGGAACG
The yeast fitness of the first is higher: 0.83 for the first, no more than 0.5 for the second.

GUUCCGUUGGCGUAAUGGCAACGCGUCUCCCUCCUAAGGAGAAGACUGAGGGUUCGAGUCCCGUACGCAACG and GUUCCGUUGGCGUAAUGGCAACGCGUCUCCCUCCUAAGGAGAAGACUGCAGGUUAGAGUCCCAUAAGGAACG cannot be ordered by yeast fitness: no more than 0.5 for the first, no more than 0.5 for the second.

Going from GUUCCGUUGGCGUAAUGGCAACGCGUCUCCCUCCUAAGGAGAAGACUGCGGGUUCAAGUCCCGUACGGAACG to GUUCCGUUGGCGUAAUGGCAACGCGUCUCCCUCCUAACGAGAAGACUGCGGGUUCGAGUCCGGUACGGAACG, the yeast fitness falls from 0.91 to no more than 0.5.

Compared with GUUCCGUUGGCGUAAUGGCAACGCCUCUCCCUCCUAAGGAGAAGACUGCGCGUUCGAGUUCCGUACAGAACG, GUUCCGUUGGCGUAAUGGCAACGCGUCUCCCUCCUAAGGAGAAGACUCCGGGUUUGAGUCCCGUACGGAACG is lower in yeast fitness: 0.545 for the first, no more than 0.5 for the second.

First: GUUCCGUUGGCGUAAUGGCAACGCGUCUCCCUCCUAACGAGAACAAUGCGGGUUCGAGUCCCGUACGGAGCG
Second: GUUCCGUUGGCGUAAUGGCAACGCGUCUCCCUCCUAAGGAGAAGACUGCGGGUUCGAAUCCCGUACGGAACG
The yeast fitness of the first is lower: 0.574 for the first, 0.961 for the second.

Compared with GUUCCGUUGGCGUAAUGGCAACCCGUCUCCCUCCUAAGGAGAAGACUGCGGGUUCGAGUCGCGUACGGAACG, GUUCCGUUGGCGUAAUGGCAACGCGUCUCCCUCCUAAGGAGAAGACUGCGGGUUCGAGUCCCAUACGGAACG is higher in yeast fitness: no more than 0.5 for the first, 0.918 for the second.

Going from GUUCCGUUGGCGUAAUGGCAACGCGUCUCCCUCCUAAGGAGAAGACUGCGGGUUCGAGUCCAGUACGGAACG to GUUCCGUUGGCGUAAUGGCAACGCGUCUCCCUCCUAAGGAGAAGACUGCGGGUUCGAGUCCGGUACGGAACG, the yeast fitness rises from 0.713 to 0.832.

Going from GUUCCGUUGGCGUAAUGGCAACGCGACUCCCACCUAAGGAGAAGACUGCGGGUUCGAGUCCCGUACGGAACG to GUUCCGUUGGCGUAAUGGCAACGCGCCUCCCUCCUAAGGAGAAGACUGCGGGUUCGAGUCCCGUACGGAACG, the yeast fitness rises from 0.541 to 0.928.

Going from GUUCCGUUGGCGUAAUGGCAACGCGUCUCCCUCCUAAGGAGAAGAAUGCGGGUUCGAGUGCCGUACCGAACG to GUUCCGUUGGCGUAAUGGCAACGCGUCUCCCUCCUAAGGAGAACACUGCGGGUUCGAAUCCCGUGCGGAACG, the yeast fitness rises from no more than 0.5 to 0.987.

Going from GUUCCGUUGGCGUAAUGGCAACGCGUCUCCCUCCUAAGGAGAAGACUGAGGGUUUGAGUCCCGUACGGAACG to GUUCCGUUGGCGUAAUGGCAACCCGUCUCCCUCCUAAGGAGAAGACUGCGGGCUCGAGUCCCGUACGGAACG, the yeast fitness rises from no more than 0.5 to 0.562.

First: GUUCCGUUGGCGUAAUGGCAACGCGUCUCCCUCCUAAGGACAAGACUGCGGGUUCGAGUCCCGUACGGAACG
Second: GUUCCGUUGGCGUAAUGGCAACGCGUCUCCCUCCUAAGGAGAAGACUGCGGGUUAGAGUCCCGUAAGGAACG
The yeast fitness of the first is higher: 0.987 for the first, no more than 0.5 for the second.
